Laboratory results: ChEMBL document CHEMBL5724801, “EUbOPEN Chemogenomics Library - Multiplex” (2024)
“And” between values parts separate entries of the source, which are not always exact repeats. Equal values may be shown once.

Tested on: Fibroblast
Assay: Multiplex assay against human fibroblast
Type: toxicity, cell-based
Procedure, shortened: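 Values for tubulin, mitochondrial-mass and membrane-permeability phenotypes are per cents of cells with healthy nuclei. These cells were identified by CellPathfinder machine-learning gating of live cells that had been stained at seeding with Hoechst33342, BioTracker Green Microtubule Cytoskeleton Dye, MitoTracker Red and Annexin V Alexa Fluor 680 and imaged on a CQ1 microscope at 37°C and 5% CO2 after compound addition. The gating first set Hoechst high-intensity objects apart from normal cells, then split normal cells into healthy, pyknosed or fragmented nuclei, and pyknosed cells into mitotic or apoptotic.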

[1] = 12 h, 1 µM, compound concentration 1 uM
[2] = 12 h, 10 µM, compound concentration 10 uM
[3] = 24 h, 1 µM, compound concentration 1 uM
[4] = 24 h, 10 µM, compound concentration 10 uM
[5] = 48 h, 1 µM, compound concentration 1 uM
[6] = 48 h, 10 µM, compound concentration 10 uM

## O=C(NCCO)c1cccc(-c2cc(Nc3ccc(OC(F)(F)F)cc3)ncn2)c1
[1]
  Population Apoptotic (%): 46% and 38%
  Population Fragmented Nuclei (%): 16% and 29%
  Population Healthy Nuclei (%): 60% and 46%
  Population Hoechst High Intensity Objects (%): 3% and 4%
  Population Membrane Permeable-Phenotype (%): 1% and 10%
  Population Mitochondria Different-Phenotype (%): 6% and 8%
  Population Mitotic Cells (%): 53% and 61%
  Population Normal (%): 96% and 95%
  Population Pyknosed Nuclei (%): 24% and 23%
  Population Tubulin-Different-Phenotype (%): 33% and 46%
  Total Cell Count: 130 and 149
[2]
  Population Apoptotic (%): 37% and 40%
  Population Fragmented Nuclei (%): 17% and 22%
  Population Healthy Nuclei (%): 59% and 36%
  Population Hoechst High Intensity Objects (%): 5% and 10%
  Population Membrane Permeable-Phenotype (%): 0% and 11%
  Population Mitochondria Different-Phenotype (%): 13% and 11%
  Population Mitotic Cells (%): 62% and 59%
  Population Normal (%): 94% and 89%
  Population Pyknosed Nuclei (%): 22% and 40%
  Population Tubulin-Different-Phenotype (%): 54% and 79%
  Total Cell Count: 185 and 192
[3]
  Population Apoptotic (%): 56% and 52%
  Population Fragmented Nuclei (%): 16% and 24%
  Population Healthy Nuclei (%): 60% and 50%
  Population Hoechst High Intensity Objects (%): 1% and 2%
  Population Membrane Permeable-Phenotype (%): 2% and 5%
  Population Mitochondria Different-Phenotype (%): 4% and 5%
  Population Mitotic Cells (%): 43% and 47%
  Population Normal (%): 98% and 97%
  Population Pyknosed Nuclei (%): 22% and 25%
  Population Tubulin-Different-Phenotype (%): 33% and 42%
  Total Cell Count: 135 and 139
[4]
  Population Apoptotic (%): 50% and 41%
  Population Fragmented Nuclei (%): 14% and 30%
  Population Healthy Nuclei (%): 61% and 36%
  Population Hoechst High Intensity Objects (%): 11% and 7%
  Population Membrane Permeable-Phenotype (%): 1% and 10%
  Population Mitochondria Different-Phenotype (%): 21% and 25%
  Population Mitotic Cells (%): 50% and 58%
  Population Normal (%): 88% and 92%
  Population Pyknosed Nuclei (%): 24% and 32%
  Population Tubulin-Different-Phenotype (%): 53% and 84%
  Total Cell Count: 175 and 187
[5]
  Population Apoptotic (%): 82% and 45%
  Population Fragmented Nuclei (%): 21% and 31%
  Population Healthy Nuclei (%): 65% and 53%
  Population Hoechst High Intensity Objects (%): 1%
  Population Membrane Permeable-Phenotype (%): 3% and 6%
  Population Mitochondria Different-Phenotype (%): 1% and 4%
  Population Normal (%): 98%
  Population Pyknosed Nuclei (%): 13% and 14%
  Population Tubulin-Different-Phenotype (%): 28% and 38%
  Total Cell Count: 130 and 156
[6]
  Population Apoptotic (%): 70% and 76%
  Population Fragmented Nuclei (%): 35% and 40%
  Population Healthy Nuclei (%): 51% and 47%
  Population Hoechst High Intensity Objects (%): 13% and 6%
  Population Membrane Permeable-Phenotype (%): 0% and 13%
  Population Mitochondria Different-Phenotype (%): 26% and 19%
  Population Mitotic Cells (%): 30% and 23%
  Population Normal (%): 86% and 93%
  Population Pyknosed Nuclei (%): 13% and 11%
  Population Tubulin-Different-Phenotype (%): 64% and 86%
  Total Cell Count: 170 and 198

## O=C1COc2nccc(-c3ccccc3F)c2CN1Cc1cc(C(F)(F)F)cc(C(F)(F)F)c1
[1]
  Population Apoptotic (%): 38% and 29%
  Population Fragmented Nuclei (%): 12% and 17%
  Population Healthy Nuclei (%): 74% and 62%
  Population Hoechst High Intensity Objects (%): 2% and 0%
  Population Membrane Permeable-Phenotype (%): 1%
  Population Mitochondria Different-Phenotype (%): 7% and 5%
  Population Mitotic Cells (%): 61% and 70%
  Population Normal (%): 97% and 99%
  Population Pyknosed Nuclei (%): 13% and 20%
  Population Tubulin-Different-Phenotype (%): 27% and 32%
  Total Cell Count: 195 and 135
[2]
  Population Apoptotic (%): 54% and 37%
  Population Fragmented Nuclei (%): 15% and 24%
  Population Healthy Nuclei (%): 69% and 51%
  Population Hoechst High Intensity Objects (%): 5% and 8%
  Population Membrane Permeable-Phenotype (%): 0% and 4%
  Population Mitochondria Different-Phenotype (%): 10% and 12%
  Population Mitotic Cells (%): 45% and 62%
  Population Normal (%): 94% and 91%
  Population Pyknosed Nuclei (%): 14% and 23%
  Population Tubulin-Different-Phenotype (%): 66% and 50%
  Total Cell Count: 161 and 132
[3]
  Population Apoptotic (%): 53% and 34%
  Population Fragmented Nuclei (%): 11% and 20%
  Population Healthy Nuclei (%): 74% and 58%
  Population Hoechst High Intensity Objects (%): 3% and 2%
  Population Membrane Permeable-Phenotype (%): 0% and 2%
  Population Mitochondria Different-Phenotype (%): 6% and 3%
  Population Mitotic Cells (%): 46% and 65%
  Population Normal (%): 96% and 97%
  Population Pyknosed Nuclei (%): 14% and 20%
  Population Tubulin-Different-Phenotype (%): 23% and 39%
  Total Cell Count: 203 and 142
[4]
  Population Apoptotic (%): 66% and 55%
  Population Fragmented Nuclei (%): 18% and 26%
  Population Healthy Nuclei (%): 71% and 56%
  Population Hoechst High Intensity Objects (%): 3% and 6%
  Population Membrane Permeable-Phenotype (%): 0% and 7%
  Population Mitochondria Different-Phenotype (%): 11% and 5%
  Population Mitotic Cells (%): 33% and 45%
  Population Normal (%): 96% and 93%
  Population Pyknosed Nuclei (%): 9% and 16%
  Population Tubulin-Different-Phenotype (%): 57% and 61%
  Total Cell Count: 162 and 129
[5]
  Population Apoptotic (%): 75% and 31%
  Population Fragmented Nuclei (%): 16% and 29%
  Population Healthy Nuclei (%): 75% and 55%
  Population Hoechst High Intensity Objects (%): 5% and 6%
  Population Membrane Permeable-Phenotype (%): 0% and 1%
  Population Mitochondria Different-Phenotype (%): 4% and 1%
  Population Mitotic Cells (%): 25% and 68%
  Population Normal (%): 94% and 93%
  Population Pyknosed Nuclei (%): 8% and 14%
  Population Tubulin-Different-Phenotype (%): 28% and 25%
  Total Cell Count: 210 and 143
[6]
  Population Apoptotic (%): 72% and 60%
  Population Fragmented Nuclei (%): 20% and 39%
  Population Healthy Nuclei (%): 72% and 49%
  Population Hoechst High Intensity Objects (%): 2% and 5%
  Population Membrane Permeable-Phenotype (%): 0% and 1%
  Population Mitochondria Different-Phenotype (%): 14% and 8%
  Population Mitotic Cells (%): 27% and 40%
  Population Normal (%): 97% and 94%
  Population Pyknosed Nuclei (%): 6% and 11%
  Population Tubulin-Different-Phenotype (%): 62% and 47%
  Total Cell Count: 172 and 144

## CC[C@H]1OC(=O)[C@H](C)[C@@H](O[C@H]2C[C@@](C)(OC)[C@@H](O)[C@H](C)O2)[C@H](C)[C@@H](O[C@@H]2O[C@H](C)C[C@H](N(C)C)[C@H]2O)[C@@]2(C)CC(C)=C(O2)[C@H](C)[C@@H](O)[C@]1(C)O
[1]
  Population Apoptotic (%): 37% and 46%
  Population Fragmented Nuclei (%): 13% and 23%
  Population Healthy Nuclei (%): 72% and 57%
  Population Hoechst High Intensity Objects (%): 2% and 3%
  Population Membrane Permeable-Phenotype (%): 0% and 9%
  Population Mitochondria Different-Phenotype (%): 8% and 6%
  Population Mitotic Cells (%): 62% and 53%
  Population Normal (%): 97% and 96%
  Population Pyknosed Nuclei (%): 13% and 18%
  Population Tubulin-Different-Phenotype (%): 40% and 53%
  Total Cell Count: 176 and 170
[2]
  Population Apoptotic (%): 48% and 40%
  Population Fragmented Nuclei (%): 24% and 41%
  Population Healthy Nuclei (%): 63% and 33%
  Population Hoechst High Intensity Objects (%): 3% and 4%
  Population Membrane Permeable-Phenotype (%): 0% and 14%
  Population Mitochondria Different-Phenotype (%): 25% and 11%
  Population Mitotic Cells (%): 52% and 59%
  Population Normal (%): 96% and 95%
  Population Pyknosed Nuclei (%): 12% and 25%
  Population Tubulin-Different-Phenotype (%): 86% and 73%
  Total Cell Count: 205 and 133
[3]
  Population Apoptotic (%): 52% and 46%
  Population Fragmented Nuclei (%): 18% and 29%
  Population Healthy Nuclei (%): 69% and 52%
  Population Hoechst High Intensity Objects (%): 4% and 3%
  Population Membrane Permeable-Phenotype (%): 0% and 7%
  Population Mitochondria Different-Phenotype (%): 7% and 5%
  Population Mitotic Cells (%): 47% and 53%
  Population Normal (%): 95% and 96%
  Population Pyknosed Nuclei (%): 12% and 17%
  Population Tubulin-Different-Phenotype (%): 45% and 36%
  Total Cell Count: 173 and 176
[4]
  Population Apoptotic (%): 52% and 46%
  Population Fragmented Nuclei (%): 22% and 40%
  Population Healthy Nuclei (%): 69% and 39%
  Population Hoechst High Intensity Objects (%): 2% and 1%
  Population Membrane Permeable-Phenotype (%): 0% and 8%
  Population Mitotic Cells (%): 47% and 53%
  Population Normal (%): 97% and 98%
  Population Pyknosed Nuclei (%): 8% and 20%
  Population Tubulin-Different-Phenotype (%): 89% and 81%
  Total Cell Count: 199 and 127
[5]
  Population Apoptotic (%): 55% and 56%
  Population Fragmented Nuclei (%): 17% and 32%
  Population Healthy Nuclei (%): 71% and 54%
  Population Hoechst High Intensity Objects (%): 3% and 2%
  Population Membrane Permeable-Phenotype (%): 0% and 7%
  Population Mitochondria Different-Phenotype (%): 9% and 5%
  Population Mitotic Cells (%): 44% and 43%
  Population Normal (%): 96% and 97%
  Population Pyknosed Nuclei (%): 11% and 13%
  Population Tubulin-Different-Phenotype (%): 57% and 56%
  Total Cell Count: 168 and 173
[6]
  Population Apoptotic (%): 84% and 58%
  Population Fragmented Nuclei (%): 24% and 43%
  Population Healthy Nuclei (%): 68% and 47%
  Population Hoechst High Intensity Objects (%): 8% and 7%
  Population Membrane Permeable-Phenotype (%): 0% and 6%
  Population Mitotic Cells (%): 15% and 41%
  Population Normal (%): 91% and 92%
  Population Pyknosed Nuclei (%): 6% and 9%
  Population Tubulin-Different-Phenotype (%): 91% and 78%
  Total Cell Count: 216 and 139
